Legend:
PBMC [1] = assay: Inhibition of LPS-induced TNFalpha production in human PBMC at 25 ug/mL after overnight incubation relative to DMSO-treated control; assay type: functional
How it was run: (§1)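 Single-donor venous blood diluted 10× in RPMI-1640, 1 mL aliquots, stimulated with LPS (E. coli O111:B4). Compounds added at […]; corresponding DMSO dilutions as controls. Overnight incubation, supernatants frozen at −20 °C, TNF-α measured by biological assay; percentage inhibition versus DMSO control.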

PBMC [2] = assay: Inhibition of LPS-induced TNFalpha production in human PBMC at 5 ug/mL after overnight incubation relative to DMSO-treated control; assay type: functional; how it was run: as §1
PBMC [3] = assay: Antiproliferative activity against PHA-stimulated human PBMC at 50 ug/mL after 4 days by MTT assay relative to DMSO-treated control; assay type: functional
How it was run: (§2)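 PBMC from one donor's heparinized blood, Ficoll gradient isolated, in RPMI-1640 with 10% FCS; 2 × 10⁵ cells/well. PHA added at […]; compounds from DMSO stock (10 mg/mL) diluted in medium; matching DMSO dilutions as control. Four-day culture, proliferation read by MTT colorimetry; percentage inhibition versus control.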

PBMC [4] = assay: Antiproliferative activity against PHA-stimulated human PBMC at 10 ug/mL after 4 days by MTT assay relative to DMSO-treated control; assay type: functional; how it was run: as §2
PBMC [5] = assay: Cytotoxicity against human PBMC cells at 10 ug/mL after 24 hrs by MTT assay relative to DMSO-treated control; assay type: cell-based
How it was run: (§3)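 Ficoll-isolated PBMC ([…]) in supplemented RPMI-1640, 2 × 10⁵/well, cultured 24 h with the preparations at the indicated concentrations; compounds dissolved in DMSO (10 mg/mL stock) and diluted in medium.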

PBMC [6] = assay: Cytotoxicity against human PBMC cells at 50 ug/mL after 24 hrs by MTT assay relative to DMSO-treated control; assay type: cell-based; how it was run: as §3

CCOC(=O)NCCCCN1c2ccccc2Sc2cc3ccccc3nc21
inhibition at 25 µg/mL (PBMC [1]): 12.3%
inhibition at 5 µg/mL (PBMC [2]): 0.2%
Activity (PBMC [3]): 83.7%
Activity (PBMC [4]): 73.9%
Activity (PBMC [5]): Non-toxic
Activity (PBMC [6]): Non-toxic

CS(=O)(=O)NCCCCN1c2ccccc2Sc2cc3ccccc3nc21
inhibition at 25 µg/mL (PBMC [1]): 42.3%
inhibition at 5 µg/mL (PBMC [2]): 14%
Activity (PBMC [3]): 94.3%
Activity (PBMC [4]): 42.3%
Activity (PBMC [5]): Non-toxic
Activity (PBMC [6]): Non-toxic

Brc1ccc2c(c1)Sc1cc3ccccc3nc1N2
inhibition at 25 µg/mL (PBMC [1]): 10.1%
inhibition at 5 µg/mL (PBMC [2]): 16.2%
Activity (PBMC [3]): 19%
Activity (PBMC [4]): -9.7%
Activity (PBMC [5]): Non-toxic
Activity (PBMC [6]): Non-toxic

CC(=O)NCCCN1c2ccc(Cl)cc2Sc2cc3ccccc3nc21
inhibition at 25 µg/mL (PBMC [1]): 60.6%
inhibition at 5 µg/mL (PBMC [2]): 11.4%
Activity (PBMC [3]): 58.3%
Activity (PBMC [4]): 50.8%
Activity (PBMC [5]): Non-toxic
Activity (PBMC [6]): Non-toxic

CS(=O)(=O)NCCCN1c2ccc(Cl)cc2Sc2cc3ccccc3nc21
inhibition at 25 µg/mL (PBMC [1]): 30.5%
inhibition at 5 µg/mL (PBMC [2]): 1.2%
Activity (PBMC [3]): 74.4%
Activity (PBMC [4]): 73.4%
Activity (PBMC [5]): Non-toxic
Activity (PBMC [6]): Non-toxic

CSc1ccc2c(c1)Sc1cc3ccccc3nc1N2CCCCNS(C)(=O)=O
inhibition at 25 µg/mL (PBMC [1]): 13.2%
inhibition at 5 µg/mL (PBMC [2]): 72.8%
Activity (PBMC [3]): 62.7%
Activity (PBMC [4]): 53.3%
Activity (PBMC [5]): Non-toxic
Activity (PBMC [6]): Non-toxic

CCOC(=O)NCCCN1c2ccc(Cl)cc2Sc2cc3ccccc3nc21
inhibition at 25 µg/mL (PBMC [1]): 31.7%
inhibition at 5 µg/mL (PBMC [2]): 10.3%
Activity (PBMC [3]): 60.4%
Activity (PBMC [4]): 45%
Activity (PBMC [5]): Non-toxic
Activity (PBMC [6]): Non-toxic

Clc1ccc2c(c1)Nc1nc3ccccc3cc1S2
inhibition at 25 µg/mL (PBMC [1]): 19.2%
inhibition at 5 µg/mL (PBMC [2]): -1.2%
Activity (PBMC [3]): 27.1%
Activity (PBMC [4]): 16.3%
Activity (PBMC [5]): Non-toxic
Activity (PBMC [6]): Non-toxic

CN1CCCCC1CCN1c2ccccc2Sc2cc3ccccc3nc21 (stereo not drawn)
inhibition at 25 µg/mL (PBMC [1]): 62.4%
inhibition at 5 µg/mL (PBMC [2]): 49.1%
Activity (PBMC [3]): 39.8%
Activity (PBMC [4]): -23.5%
Activity (PBMC [5]): Non-toxic
Activity (PBMC [6]): 4.5%

Cc1ccc(S(=O)(=O)NCCCCN2c3ccc(Cl)cc3Sc3cc4ccccc4nc32)cc1
inhibition at 25 µg/mL (PBMC [1]): -12.7%
inhibition at 5 µg/mL (PBMC [2]): 20.7%
Activity (PBMC [3]): 19.8%
Activity (PBMC [4]): 13.2%
Activity (PBMC [5]): Non-toxic
Activity (PBMC [6]): Non-toxic

O=C(NCCCl)NCCCCN1c2ccc(Cl)cc2Sc2cc3ccccc3nc21
inhibition at 25 µg/mL (PBMC [1]): 56%
inhibition at 5 µg/mL (PBMC [2]): 54.8%
Activity (PBMC [3]): 94.6%
Activity (PBMC [4]): 98.4%
Activity (PBMC [5]): 19.2%
Activity (PBMC [6]): 86.3%

Clc1ccc2c(c1)Sc1cc3ccccc3nc1N2CCN1CCCCC1
inhibition at 25 µg/mL (PBMC [1]): 56.7%
inhibition at 5 µg/mL (PBMC [2]): -70.5%
Activity (PBMC [3]): 98.2%
Activity (PBMC [4]): 96.3%
Activity (PBMC [5]): 19.2%
Activity (PBMC [6]): 83.8%

Cc1ccc2c(c1)Sc1cc3ccccc3nc1N2
inhibition at 25 µg/mL (PBMC [1]): 66.6%
inhibition at 5 µg/mL (PBMC [2]): 54.1%
Activity (PBMC [3]): -6.2%
Activity (PBMC [4]): -17.9%
Activity (PBMC [5]): 2.4%
Activity (PBMC [6]): 15.4%

FC(F)(F)c1ccc2c(c1)Nc1nc3ccccc3cc1S2
inhibition at 25 µg/mL (PBMC [1]): 48.8%
inhibition at 5 µg/mL (PBMC [2]): 72.3%
Activity (PBMC [3]): 0.3%
Activity (PBMC [4]): 21.7%
Activity (PBMC [5]): Non-toxic
Activity (PBMC [6]): 21.5%

CSc1ccc2c(c1)Sc1cc3ccccc3nc1N2
inhibition at 25 µg/mL (PBMC [1]): 19.2%
inhibition at 5 µg/mL (PBMC [2]): 22.5%
Activity (PBMC [3]): 2.9%
Activity (PBMC [4]): 0%
Activity (PBMC [5]): Non-toxic
Activity (PBMC [6]): Non-toxic

CSc1ccc2c(c1)Sc1cc3ccccc3nc1N2CCCNC(C)=O
inhibition at 25 µg/mL (PBMC [1]): 64.5%
inhibition at 5 µg/mL (PBMC [2]): 71.7%
Activity (PBMC [3]): 68.8%
Activity (PBMC [4]): 72.5%
Activity (PBMC [5]): Non-toxic
Activity (PBMC [6]): Non-toxic

CS(=O)(=O)NCCCCN1c2ccc(Cl)cc2Sc2cc3ccccc3nc21
inhibition at 25 µg/mL (PBMC [1]): 24.5%
inhibition at 5 µg/mL (PBMC [2]): -7.5%
Activity (PBMC [3]): 43.9%
Activity (PBMC [4]): 59.4%
Activity (PBMC [5]): Non-toxic
Activity (PBMC [6]): Non-toxic

CCOC(=O)NCCCCN1c2ccc(SC)cc2Sc2cc3ccccc3nc21
inhibition at 25 µg/mL (PBMC [1]): 33.1%
inhibition at 5 µg/mL (PBMC [2]): 50.9%
Activity (PBMC [3]): 27.8%
Activity (PBMC [4]): 44.3%
Activity (PBMC [5]): Non-toxic
Activity (PBMC [6]): Non-toxic

Reference: ChEMBL document CHEMBL2375308, “Synthesis and selected immunological properties of substituted quino[3,2-b]benzo[1,4]thiazines” (Eur J Med Chem, 2013)
